Screening results: PubChem, Sanford-Burnham Center for Chemical Genomics
LMPTP block – blocks human LMPTP phosphatase | AID 651560 | P24666 | inhibition, % at 20 µM | recombinant LMPTP-A, OMFP fluorogenic substrate, fluorescence intensity | 360,000 tested, 0.22% active;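 active means compounds that cut the enzyme signal by at least half of the control window in the single-dose screen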;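 further: plate controls were DMSO wells with enzyme plus substrate for no effect and substrate without enzyme for full effect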
Target sequence (P24666 whole entry, looked up): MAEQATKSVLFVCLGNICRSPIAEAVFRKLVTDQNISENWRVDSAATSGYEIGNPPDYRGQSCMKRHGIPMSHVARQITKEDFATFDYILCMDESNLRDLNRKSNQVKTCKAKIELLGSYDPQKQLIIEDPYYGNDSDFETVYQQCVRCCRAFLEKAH
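material = LMPTP-A | quantity = 0.625 nM enzyme | reagent = OMFP substrate, 400 µM final | buffer or medium = Bis-Tris pH 6.0, DTT, detergent | detection = endpoint fluorescence intensity from OMFP dephosphorylation | dosing = single 20 µM dose | read-out basis = % inhibition relative to no-enzyme and uninhibited control wells | control set = no-enzyme and uninhibited controls | timing = 50 min at room temperature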
SUMO1-SIM PPI – alters human SUMO1 binding to SIM partners. P63165. SUMO1 binding to a labelled peptide, TR-FRET, 1 h. inhibition, % at 20 µM. 360,000 tested, 0.33% active; in the data active means inhibition above about 37%
Scp-1 inhibitor – inhibitors of human Scp-1 phosphatase. Q9GZU7. Recombinant Scp1, phosphopeptide, malachite green phosphate absorbance. inhibition, % at 20 µM. 340,000 tested, 0.88% active. AID 493091;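 active means inhibition above about 50% at 20 µM, limit read from the data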;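 further: plate controls were DMSO wells with enzyme for no effect and wells lacking enzyme for full effect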
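System: SCP-1 catalytic domain; Reagent: Phospho 17-mer peptide substrate; Doses: one concentration, 20 µM, with 1.0% DMSO; Incubation: 45 min room-temperature reaction, 5 min colour, 30 min stabiliser; Signal: Phosphate-binding colour reagent, absorbance read at 630 nm.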
HKDC1 inh – HKDC1 (human) hexokinase inhibition; recombinant HKDC1, G6PDH/diaphorase resazurin coupled fluorescence; inhibition, % at 20 µM; 340,000 tested, 0.16% active;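 active means inhibition above about 35% when tested at 20 µM, limit read from the data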;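 further: plate controls were DMSO wells with enzyme for no effect and DMSO wells lacking enzyme for full effect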
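System: Recombinant HKDC1 hexokinase | Amount: HKDC1 at 5 µg/mL | Reagent: Glucose with 1 mM ATP | Doses: Single 20 µM dose | Incubation: Reaction time 90 min, room temperature, protected from light | Signal: Coupled resazurin fluorescence, excitation 525 nm, emission 613 nm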
DNMT1 block – blocks human DNA methyltransferase DNMT1. P26358. DNMT1 molecular beacon, Hinp1I cleavage, fluorescence. inhibition (reported as % activation of signal), % at 10 µM. 360,000 tested, 0.83% active. AID 588458; in the data active means inhibition above about 50%
STEP inh – inhibitors of human striatal-enriched phosphatase STEP; P54829; recombinant STEP, OMFP fluorogenic substrate, fluorescence; inhibition, % at 20 µM; 360,000 tested, 0.25% active; AID 588621;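 active means inhibition at 20 µM, scaled per plate between control wells, above about 37%, limit read from the data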;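 further: 0% = DMSO with enzyme and substrate and 100% = substrate only without enzyme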
Target sequence (P54829 whole entry, looked up): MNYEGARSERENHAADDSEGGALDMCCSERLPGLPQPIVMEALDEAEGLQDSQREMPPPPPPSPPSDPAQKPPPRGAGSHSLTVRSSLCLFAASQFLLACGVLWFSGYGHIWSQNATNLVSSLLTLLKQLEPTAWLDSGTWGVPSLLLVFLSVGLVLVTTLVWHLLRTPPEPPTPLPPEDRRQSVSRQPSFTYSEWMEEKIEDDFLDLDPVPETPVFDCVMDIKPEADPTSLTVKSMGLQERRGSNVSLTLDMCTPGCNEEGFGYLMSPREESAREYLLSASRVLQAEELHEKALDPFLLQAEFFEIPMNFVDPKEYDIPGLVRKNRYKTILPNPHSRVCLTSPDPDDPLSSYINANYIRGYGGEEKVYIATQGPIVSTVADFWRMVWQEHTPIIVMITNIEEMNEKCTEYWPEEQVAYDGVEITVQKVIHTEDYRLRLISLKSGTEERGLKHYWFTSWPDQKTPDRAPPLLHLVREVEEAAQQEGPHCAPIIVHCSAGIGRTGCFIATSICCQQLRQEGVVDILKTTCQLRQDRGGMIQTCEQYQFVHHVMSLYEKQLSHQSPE
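Test system: STEP tyrosine phosphatase / Reagent: OMFP at 25 µM / Doses: 20 µM, 1% DMSO / Read-out: percent inhibition scaled to no-enzyme and uninhibited-enzyme controls, plate-pattern corrected / Detection: FITC-channel fluorescence of OMFP product / Medium: Bis-Tris buffer pH 6.0, 2.5 mM DTT, 0.005% Tween 20 / Schedule: 20 min at room temperature, dark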
Scp-1 conf – Scp-1 (human) inhibition, single-dose confirmed; shares compounds with Scp-1 inhibitor; recombinant SCP-1 catalytic domain, phosphate release, malachite green absorbance; inhibition, % at 20 µM; 2,500 tested, 61% active; AID 540281;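 further: plate controls were DMSO with enzyme for no effect and buffer wells lacking enzyme for full effect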
Scp-1 MG ctr – interferes with malachite green readout, flagging false Scp-1 hits | shares compounds with Scp-1 inhibitor | Colorimetric interference counterscreen, malachite green absorbance 630 nm | apparent inhibition (interference), % at 20 µM | 2,500 tested, under 10 active | AID 540313;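 further: compounds added after enzyme reaction finished so only phosphate colour detection is probed; plate controls were DMSO wells with completed Scp-1 reaction for no effect and substrate wells lacking enzyme for full effect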
Scp1 DSF – Scp-1 (human) binding by thermal shift; shares compounds with Scp-1 inhibitor; Recombinant SCP1, Sypro Orange thermal shift Tm; thermal shift relative to vanadate control, % at 40 µM; 1,500 tested, 25% active;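 active means substances whose mean melting-temperature shift, as a percentage of the reference inhibitor's shift, reaches about 5.3%, limit read from the data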;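 further: 0% = Tm of DMSO wells and 100% = Tm with sodium orthovanadate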
* = called active by the depositor; . = no result shown. Shown are actives, neighbours in structure and some others; about 1.8% of the full set was active somewhere.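 How the source made its calls, unless noted: active means inhibition of at least 30% at 20 µM; inactive means the rest.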

SMILES	LMPTP block	SUMO1-SIM PPI	Scp-1 inhibitor	HKDC1 inh	DNMT1 block	STEP inh	Scp-1 conf	Scp-1 MG ctr	Scp1 DSF
CN(C)c1ccc(/C=C2\C(=N)N3N=C(CC(=O)N4CCCC4)SC3=NC2=O)cc1Br	0.2	-2.0	57.5*	9.0	4.8	-1.4	-1.2	-8.7	.
O=C(Nc1nc2ccsc2c(=O)s1)c1ccc(F)cc1	64.8*	0.9	95.7*	8.9	12.0	97.6*	51.0*	-9.5	-6.4
CN(CCCC1CCCC1)C(=O)c1cc(COc2ccc(F)c(F)c2)on1	5.0	3.3	63.4*	0.0	-4.7	3.6	-6.2	-6.5	.
CCCCc1c(CCC)c(=N)c2ccccc2n1C	10.0	1.4	91.0*	-14.1	0.3	-1.1	7.3	-10.4	.
O=C(O)CSc1nc2sc3c(c2c(=O)n1Cc1ccccc1)CCCCC3	1.3	8.3	-15.6	3.9	3.4	2.5	.	.	.
COc1ccc([C@H]2C[C@@H](n3cc(-c4ccc(F)cc4)nn3)[C@H](O)CN2C(=O)C2CCCCC2)cc1	-0.5	4.0	.	.	-1.3	0.1	.	.	.
CCN(CC)C(=O)C1=C(C)N(CCCOC)C(=O)C(CC(=O)NCc2cccs2)C1 (centres undefined)	-1.2	0.4	.	.	2.6	2.6	.	.	.
CCC1(c2ccccc2)NC(=O)N(CC(=O)NNC(=O)COc2ccc(Cl)cc2C)C1=O (centres undefined)	-0.2	1.8	-11.2	-4.5	-2.4	1.9	-9.0	-8.2	.
CCOc1ccc(N2CC(C(=O)Nc3ccc(N4CCOCC4)cc3)CC2=O)cc1 (centres undefined)	-0.9	-1.5	-0.6	-3.1	-2.2	-2.2	-2.1	-14.5	.
C[C@H]1Cn2cnc(C(=O)Nc3ccccc3)c2C(=O)N1	-1.5	7.1	.	.	4.1	-5.1	.	.	.
COc1cc2cnc(-c3ccccc3)c(-c3ccc([N+](=O)[O-])cc3)c2cc1OC	1.1	-31.1	12.2	3.0	-1.7	-1.0	.	.	.
O=C(Nc1ccccc1F)c1cc(-c2ccco2)nc2ccccc12	6.4	-0.3	68.4*	-1.7	40.2	16.7	51.0*	-17.5	-6.3
O=C(Nc1cccnc1Cl)c1ccc(=O)oc1	0.2	-4.2	52.6*	-1.8	35.1	1.2	43.0*	-3.5	6.5*
CCN(CC)CCCn1c2c(c(SCC(=O)N3CCc4ccccc43)nc1=O)CCC2	2.7	6.3	-4.9	-2.4	-0.3	0.5	.	.	.
O=C(Nc1cc(S(=O)(=O)Nc2ccc(Cl)cc2)ccc1O)c1ccc(S(=O)(=O)N2CCCCCC2)cc1	2.9	4.9	80.6*	1.4	-0.5	6.3	76.7*	-15.1	9.9*
CCOC(=O)c1cc(-c2ccco2)nn1-c1ccc(C)cc1	0.4	-1.2	-6.9	-3.1	-6.8	-3.1	.	.	.
COc1cc(NC(=O)c2cccc3c(-c4cnn(C)c4)coc23)cc(OC)c1OC	0.8	13.0	.	.	0.7	5.2	.	.	.
Cc1ccccc1Nc1nnc(SCC(=O)NCC2CCCO2)s1 (centres undefined)	-2.4	2.4	-4.7	-5.2	6.1	1.5	.	.	.
Cc1ccccc1N(CC(=O)N1CCN(Cc2ccccc2)CC1)S(C)(=O)=O	-0.3	-4.8	.	.	-5.0	1.5	.	.	.
Cc1ccc(NC(=O)c2ccc(S(=O)(=O)N3CCCC3)cc2)cc1	0.7	2.0	-4.1	2.0	3.4	-4.7	.	.	.
C[N+]1=C(/C=C/Nc2ccccc2Cl)C(C)(C)c2ccccc21	0.0	-6.0	99.1*	13.1	0.3	1.1	78.8*	-15.3	-12.3
O=C(Nc1ccc(Br)cc1Cl)c1cnccn1	-0.2	7.0	67.9*	-8.7	47.7	2.3	55.0*	-22.8	8.8*
O=C(Nc1ccc(F)cc1)C(c1ccccc1)N1CCN(CC(=O)N2CCOCC2)CC1 (centres undefined)	0.3	-9.3	3.2	-3.3	0.4	-3.4	.	.	.
Cc1cccc(C)c1NC(=O)NC1(C(=O)N2CCN3CCCC3C2)CCCCC1 (centres undefined)	-1.5	6.0	70.3*	-6.4	1.6	-0.5	-16.6	-12.9	.
Cc1cccc(OCC(=O)Nc2ccncc2)c1C	-1.9	-2.1	53.1*	-3.8	2.1	-2.7	-21.2	-15.6	.
SMILES	LMPTP block	SUMO1-SIM PPI	Scp-1 inhibitor	HKDC1 inh	DNMT1 block	STEP inh	Scp-1 conf	Scp-1 MG ctr	Scp1 DSF
COCCN(C(=O)C1CCN(C(=O)c2ccccc2C)CC1)c1c(N)n(CC(C)C)c(=O)[nH]c1=O	-2.3	0.6	63.3*	-1.1	5.5	-3.6	76.7*	-17.3	-0.9
O=C(COc1ccc2oc(-c3ccco3)cc(=O)c2c1)N1CCCCC1	2.9	-26.0	59.5*	-1.5	14.7	8.2	44.1*	-9.0	1.2
CC(Sc1nnc(Cc2ccccc2)o1)C(=O)Nc1ccccc1[N+](=O)[O-] (centres undefined)	-1.6	-29.5	-8.6	-1.1	0.4	-3.5	.	.	.
Cc1cccc(C)c1NC(=O)C1(C)CN(S(C)(=O)=O)CC(=O)N1CC(F)(F)F (centres undefined)	-0.4	0.3	.	.	.	.	.	.	.
COc1ccc(C)cc1NC(=O)c1ccc2c(=O)n3c(nc2c1)CCCCC3	1.4	-1.5	56.4*	0.1	-1.4	-0.1	2.6	-0.8	.
Cn1c(=O)c(NC(=O)c2ccccc2)c2n(c1=S)CCCCC2	-1.3	2.5	54.9*	-1.1	8.6	-2.0	36.3*	-14.0	-20.4
COc1ccc(NC(=O)c2ccc(CNc3c(NC4CCCCC4)c(=O)c3=O)cc2)c(OC)c1	0.1	0.8	-7.6	-4.7	4.6	2.1	.	.	.
N#C/C(=N\Nc1cccc(C(F)(F)F)c1)C(=O)c1ccsc1	4.1	-1.8	-10.9	9.9	-8.7	-1.7	.	.	.
COc1cc(/C=N/N=C2/NC(=O)C(CC(=O)O)S2)ccc1OCc1ccc(Cl)cc1 (centres undefined)	-1.0	-3.1	58.5*	0.4	-2.2	-1.3	70.0*	-5.4	-7.5
CCCc1cc(=O)oc2cc(OCC(=O)Nc3ccccn3)ccc12	-1.5	19.2	34.8	2.1	0.6	-0.1	.	.	.
COCCCN(C(=O)c1cc(-c2ccco2)nc2ccccc12)c1c(N)n(Cc2ccccc2)c(=O)[nH]c1=O	10.9	-4.4	64.1*	-0.3	30.1	-0.9	47.3*	-10.4	5.4*
CCCCCCn1c(-c2ccco2)nc2oc3cc(OC)ccc3c(=O)c2c1=O	5.3	-7.0	56.0*	8.1	49.1	0.8	50.4*	-4.9	0.2
COc1cccc(NC(=O)c2cc(-c3ccco3)nc3ccccc23)c1	4.0	2.2	66.1*	-0.5	17.2	8.3	31.4*	-5.7	2.1
